Only some compounds are listed: those with a hit (about 5.1% of all), similar ones and a draw of the others.
STAT1 act-1: STAT1 signaling activation; NIH 3T3 STAT1-luciferase reporter, IFN-gamma, luminescence; 100% = IFN-gamma alone, no compound; activation (% of control), % at 5.5 µM; actives 2.6% (n = 200,000);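 active = activation above the screen-wide mean activation plus 3 SD, cut at about 130% in these data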;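 also: raw ratio to IFN-gamma control signal so 100% means no change and 0% no light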
APP 5'UTR act: APP 5'UTR luciferase reporter activation; activation, % at 2 µM; SH-SY5Y APP 5'UTR luciferase reporter, luminescence; zero percent = DMSO vehicle wells; actives 1% (n = 190,000);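 active = activation above a set limit, based on mean plus 3 SD of controls, cut at about 140% in these data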
STAT3 act-1: increases IL-6 driven STAT3 reporter signal; U3A cells, IL-6 STAT3-luciferase reporter, luminescence; 100% = signal with IL-6 EC80 alone; activation (% of control), % at 5.6 µM; actives 0.91% (n = 190,000); AID 871;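 active = activation above the screen-wide mean of compound activation plus 3 SD, cut at about 130% in these data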;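 also: 0% = background luminescence of wells with medium and substrate only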
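Detection: reporter luminescence signal / Assay system: STAT1-lacking human U3A cells, STAT3 luciferase reporter / Incubation: compound pre-incubation 1 h before IL-6, then 6 h stimulation at 37 °C / Control set: IL-6-only high control / Read-out: % activation relative to IL-6 control / Probe or stimulus: Interleukin-6, 33 ng/mL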
STAT1 inh: STAT1 signaling inhibition; inhibition, % at 5.5 µM; NIH 3T3 STAT1-luciferase reporter, IFN-gamma, luminescence; actives 0.35% (n = 200,000); AID 920;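 active = inhibition above a set limit, the mean inhibition across all tested compounds plus 3 SD, cut at about 34% in these data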;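 also: 0% = IFN-gamma with DMSO and 100% = IFN-gamma with 300 µM nifuroxazide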
STAT3 blocker: STAT3 signaling inhibition; inhibition, % at 5.5 µM; actives 0.89% (n = 190,000); U3A cells, IL-6 STAT3-luciferase reporter, luminescence; host cell line lacks STAT1;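 active = inhibition above the mean inhibition across all screened compounds plus 3 SD, cut at about 44% in these data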;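 also: 0% = DMSO only wells and 100% = 100 µM nifuroxazide control wells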
NF-kB neuron act: compounds increasing NF-kB expression in human neuronal cells. NF-kB reporter expression; active compounds read high. fold change at 12.5 µM. actives 1.6% (n = 190,000). AID 1239; in the data active = fold change above about 3.3
STAT3 act-2: STAT3 activation, confirmation assay | potentiation (% of control), % at 5.7 µM | shares compounds with STAT3 act-1 | actives 64% (n = 1,200) | U3A STAT3-luciferase reporter, IL-6 potentiation, luminescence; U3A cells lack STAT1; 100 means same as IL-6 alone | AID 1267;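 active = percent activation of the STAT3 luciferase reporter above a set limit taken from the earlier primary screen, cut at about 130% in these data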;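 also: 0% = background signal of medium plus substrate and 100% = median of IL-6 with DMSO wells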
NFkB act STAT3ct: counter-screen for STAT3 activators: NF-kappaB activation. shares compounds with STAT3 act-1. human cells, NF-kappaB reporter activation. activation (% of control), % at 5.7 µM. actives 11% (n = 1,200); in the data active = activation above about 120%;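 also: reporter induced by TNF-alpha stimulation; 100% = median of stimulated DMSO wells and 0% = no signal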
STAT1 act-2: activates STAT1, counter-screen to STAT3 activators; actives 13% (n = 1,200); activation (% of control), % at 5.7 µM; AID 1318; shares compounds with STAT3 act-1; NIH 3T3 STAT1-luciferase reporter, IFN-gamma, luminescence;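 active = activation above the solvent-only control well mean plus 3 SD, set per screening run, cut at about 120% in these data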;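 also: 100% = IFN-gamma with DMSO median signal so 100% means no change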
Starred values were filed as active, the others as inactive; . = no result given.

SMILES | STAT1 act-1 | APP 5'UTR act | STAT3 act-1 | STAT1 inh | STAT3 blocker | NF-kB neuron act | STAT3 act-2 | NFkB act STAT3ct | STAT1 act-2
N#C/C(C(=O)N1CCCC1)=C1/N=C(N)c2ccccc21 | 99 | 0 | 97 | 4 | 2 | 1.4 | . | . | .
Cc1ccc(S(=O)(=O)N2CCOCC2)cc1NC(=O)CSc1cccc[n+]1[O-] | 97 | -7 | 98 | 3 | -3 | 1.1 | . | . | .
COc1ccc(CNC(=O)c2cc(-c3cccs3)on2)cc1 | 106 | 2 | 104 | -7 | 0 | 1.3 | . | . | .
O=C(Cc1cccs1)Nc1ccccn1 | 100 | 2 | 157* | 3 | -64 | 1.1 | 137* | 102 | 95
CCOc1ccc(NC(=O)CN(C)CC(=O)Nc2cc(Cl)ccc2C#N)cc1OCC | 87 | 9 | 154* | 14 | -60 | 0.76 | 132 | 99 | 92
c1ccc(-c2cc3c(-n4cccc4)ncnc3o2)cc1 | 89 | 2 | 151* | 12 | -52 | 1.2 | 160* | 112 | 113
COc1cc(C(=O)N/N=C(\C)Cc2ccccc2)cc(OC)c1OC | 104 | -94 | 143* | -5 | -56 | 2.6 | 95 | 110 | 97
COc1cccc(OC)c1C(=O)NC(=S)Nc1ccc2c(c1)Cc1ccccc1-2 | 100 | 14 | 150* | 0 | -55 | 0.99 | 131 | 101 | 100
O=C(C1CCCN(S(=O)(=O)c2cccc3cccnc23)C1)N1CCc2ccccc21 (stereo not drawn) | 94 | 9 | 138* | 7 | -35 | 0.75 | 135* | 101 | 99
COc1ccc(C2c3[nH]c4ccccc4c3CCN2Cc2cccn2-c2ncccn2)cc1C (stereo not drawn) | 99 | -12 | 136* | -1 | -38 | 0.89 | 136* | 104 | 94
CCCNC(=O)c1cccc(COc2ccccc2OC)c1 | 92 | 130 | 85 | 8 | 26 | 1.9 | . | . | .
COCCNc1nnc(SCC(=O)c2c[nH]c3ccccc23)s1 | 84 | 21 | 141* | 19 | -42 | 1 | 136* | 104 | 97
c1ccc2c(c1)ncc1cccn12 | 102 | 10 | 143* | -3 | -46 | 0.96 | 138* | 98 | 90
O=c1[nH]c(CN2CCc3ccccc3C2)nc2ccccc12 | 91 | -7 | 106 | 10 | -7 | 1.1 | . | . | .
COc1cc(C2C(C#N)=C(N)Oc3cc4c(cc32)OCO4)cc(OC)c1OC (stereo not drawn) | 90 | -93 | 147* | 11 | -46 | 3 | 118 | 162* | 107
Cn1cc(CN2CCc3c([nH]c4ccccc34)C2C2CCCCC2)cn1 (stereo not drawn) | 96 | -3 | 130 | 2 | -32 | 1.1 | . | . | .
O=C(N/N=C/c1cn(-c2ccccc2)nc1-c1cc2ccccc2o1)c1cccnc1 | 123 | 148* | 159* | -26 | -65 | 1.3 | 179* | 138* | 204*
COc1cccc(Sc2cc(N3CCOCC3)nc(-c3ccccc3)n2)c1 | 106 | 5 | 95 | -7 | 13 | 1.4 | . | . | .
COc1ccc(/C=C(\C#N)C(=O)c2c(C)[nH]c3ccccc23)cc1OC | 94 | 9 | 96 | 9 | 3 | 1.1 | . | . | .
N#CC1=C(N)n2c(s/c(=C\c3ccco3)c2=O)=C(C#N)C1c1ccco1 (stereo not drawn) | 94 | -12 | 171* | 6 | -79 | 0.84 | 170* | 103 | 97
O=C(NCc1cccs1)c1noc2c1CCCCC2 | 117 | 3 | 106 | -16 | 0 | 1.4 | . | . | .
C=CCN1C(=O)C2C(C(=O)NCc3ccccc3)C3C=CC2(O3)C1C(=O)NC(C)(C)C (stereo not drawn) | 100 | -7 | 98 | 0 | 9 | 1 | . | . | .
c1ccc(-c2cc3c(nn2)CCc2nonc2-3)cc1 | 104 | 10 | 80 | -5 | 26 | 1.2 | . | . | .
Cn1c(N/N=C2\CCCc3ccccc32)nc2c1c(=O)n(Cc1ccccc1)c(=O)n2C | 104 | -3 | 104 | -5 | -6 | 0.71 | . | . | .
CCn1c(O)c(/C=C2\C=Nc3ccccc32)sc1=Nc1ccccc1 | 121 | 15 | 112 | -23 | -10 | 1.7 | . | . | .
SMILES | STAT1 act-1 | APP 5'UTR act | STAT3 act-1 | STAT1 inh | STAT3 blocker | NF-kB neuron act | STAT3 act-2 | NFkB act STAT3ct | STAT1 act-2
O=C(C1CC(=O)N(C2CCCCC2)C1)N1CCc2ccccc21 (stereo not drawn) | 106 | 4 | 139* | -8 | -43 | 0.88 | 126 | 104 | 98
O=P1(O)C=C(c2ccccc2)OC(c2ccccc2)=C1 | 106 | 63 | 136* | -7 | -35 | 1.6 | 145* | 118 | 127*
CCc1ccc2nc(N)sc2c1 | 106 | 56 | 96 | -9 | 7 | 0.95 | . | . | .
CCCCn1c(N)c(N(CCC(C)C)C(=O)COC(=O)c2ccccc2)c(=O)[nH]c1=O | 88 | -5 | 143* | 11 | -54 | 0.92 | 148* | 96 | 89
CCOc1ccc2nc(NCCCO)[nH]c2c1 | 96 | 11 | 97 | 4 | 9 | 1.1 | . | . | .
Cc1ccc(S(=O)(=O)NC(=O)CSc2nc3ccccc3s2)cc1 | 104 | 1 | 141* | -4 | -45 | 1.1 | 124 | 100 | 100
Cc1ccc(C)c(/C=N/Nc2ccccn2)c1 | 125 | 22 | 140* | -27 | -49 | 1.6 | 127 | 106 | 128*
c1ccc(C2=Nc3ccccc3SC2c2nc3ccccc3[nH]2)cc1 (stereo not drawn) | 128 | 110 | 158* | -31 | -60 | 6.7* | 147* | 130* | 152*
N=C1C(c2nc3ccccc3s2)=C(O)CN1NC(=O)c1ccccc1[N+](=O)[O-] | 103 | 5 | 100 | -6 | 6 | . | . | . | .
Cc1ccnc(NC(=O)CCC(=O)N(CC(=O)NCc2ccccc2)c2ccc3c(c2)OCO3)c1 | 97 | -1 | 149* | 3 | -58 | 1.2 | 144* | 114 | 98
Cc1cc(NC(=O)c2cc([N+](=O)[O-])cc([N+](=O)[O-])c2)n(-c2ccccc2)n1 | 98 | 29 | 92 | 3 | 14 | 1 | . | . | .
CC(=O)Nc1cccc(N/C=C(\C=O)c2nc3ccccc3o2)c1 | 109 | 46 | 171* | -10 | -74 | 0.74 | 176* | 115 | 112
COc1ccc(N=Nc2cnc(C)nc2-c2ccccc2)cc1 | 109 | -18 | 82 | -10 | 25 | 0.78 | . | . | .

Bioassay records deposited in PubChem by several laboratories.
